Data taken from ChEMBL document CHEMBL1154198, “Chemical genetics of Plasmodium falciparum” (Nature, 2010).

Key:
Plasmodium falciparum [1] = assay: ST_JUDE: Plasmodium falciparum 3D7 EC50 (uM) as measured by SYBR green dye; format: functional, organism-based
Plasmodium falciparum [2] = assay: ST_JUDE: Plasmodium falciparum K1 EC50 (uM) as measured by SYBR green dye; format: functional, organism-based
Plasmodium falciparum [3] = assay: ST_JUDE: Cytotoxicity against Plasmodium falciparum 3D7; format: functional, organism-based
In short: (§1)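 Asexual P. falciparum grown in human erythrocytes, exposed to compounds for 72 h, and growth read as the DNA quantity in treated versus control cultures. Dose-response run at 12 concentrations from 10 μM to 5 nM.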

Plasmodium falciparum [4] = assay: ST_JUDE: Cytotoxicity against Plasmodium falciparum K1; format: functional, organism-based; in short: as §1
Plasmodium falciparum [5] = assay: ST_JUDE: Cytotoxicity against Plasmodium falciparum V1/S; format: functional, organism-based
Toxoplasma gondii = assay: ST_JUDE: Growth inhibition of to Toxoplasma gondii, in human U-2OS cells, as measured by luciferase.; format: functional, organism-based; settings: RH, U2OS
In short: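 T. gondii parasites engineered to express luciferase; drug sensitivity read by luminescence.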

Trypanosoma brucei = assay: ST_JUDE: Cytotoxicity using luciferase to measure ATP as an indicator of the viability of Trypanosoma brucei; format: functional, organism-based
Leishmania major = assay: ST_JUDE: Cytotoxicity using Alamar Blue to measure viability of Leishmania major; format: functional, organism-based
In short: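 L. major promastigotes; drug susceptibility read with Alamar Blue.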

[6] = ST_JUDE: Cytotoxicity using luciferase to measure ATP as an indicator of the viability of human foreskin fibroblast cells (BJ); format: toxicity, cell-based
[7] = ST_JUDE: Cytotoxicity using luciferase to measure ATP as an indicator of the viability of human epithelial hepatocellular carcinoma cells (HepG2); format: toxicity, cell-based
[8] = ST_JUDE: Cytotoxicity using luciferase to measure ATP as an indicator of the viability of human epithelial embryonic kidney cells (HEK293); format: toxicity, cell-based
[9] = ST_JUDE: Cytotoxicity using luciferase to measure ATP as an indicator of the viability of human Burkitt''s lymphoma lymphoblast cells (Raji); format: toxicity, cell-based
Plasmodium falciparum [10] = assay: ST_JUDE: Cytotoxicity against Plasmodium falciparum Dd2; format: functional, organism-based
Plasmodium falciparum [11] = assay: ST_JUDE: Cytotoxicity against Plasmodium falciparum W2; format: functional, organism-based
Plasmodium falciparum [12] = assay: ST_JUDE: Cytotoxicity against Plasmodium falciparum SB-A6; format: functional, organism-based
Plasmodium falciparum [13] = assay: ST_JUDE: Cytotoxicity against Plasmodium falciparum D10 transfected with yeast DHOD; format: functional, organism-based

SMILES	EC50 (Plasmodium falciparum [1]) [µM]	EC50 (Plasmodium falciparum [2]) [µM]	EC50 (Plasmodium falciparum [3]) [µM]	EC50 (Plasmodium falciparum [4]) [µM]	EC50 (Plasmodium falciparum [5]) [µM]	EC50 (Toxoplasma gondii) [µM]	EC50 (Trypanosoma brucei) [µM]	EC50 (Leishmania major) [µM]	EC50 [6] [µM]	EC50 [7] [µM]	EC50 [8] [µM]	EC50 [9] [µM]	EC50 (Plasmodium falciparum [10]) [µM]	EC50 (Plasmodium falciparum [11]) [µM]	EC50 (Plasmodium falciparum [12]) [µM]	EC50 (Plasmodium falciparum [13]) [µM]
COc1ccc(NC(=O)C2c3ccccc3C(=O)N(CC(C)C)C2c2cccs2)cc1OC (centres undefined)	0.0501	0.0518	0.105	0.11	0.132	> 24.1	6.93	> 18.8	> 44	> 44	> 44	> 44	0.123	0.0496	0.09	0.0913
CC[n+]1ccccc1C=Cc1ccc(N(C)C)cc1	> 15	0.704	1.08	1.14	1.98	> 24.8	14.3	> 19.4	> 45.3	> 45.3	> 45.3	3.86	1.82	> 11.6	1.92	1.47
Cc1ccc(C2CC(C(F)(F)F)n3nc(C(=O)N4CCN(C(c5ccccc5)c5ccccc5)CC4)cc3N2)cc1 (centres undefined)	0.668	10.4	1.12	> 11	> 11	> 23.4	5.41	> 18.3	> 42.7	> 42.7	> 42.7	> 42.7	1.37	> 11	0.448	> 11
CCOC(=O)C1=C(C)N=c2s/c(=C/c3ccccc3O)c(=O)n2C1c1ccccc1 (centres undefined)	> 15	0.39	0.317	0.343	> 9.41	> 20.1	6.97	> 15.7	> 36.6	> 36.6	> 36.6	> 36.6	2.18	2.21	0.513	0.486
CCOC(=O)C1(Cc2cccc(F)c2)CCN(Cc2ccccc2O)CC1	0.347	0.284	1.2	0.402	1.27	> 28.8	25.3	> 22.5	> 52.6	> 52.6	> 52.6	> 52.6	0.679	1.01	1.2	1.42

More lines, in order of falling EC50 (Plasmodium falciparum [1]), values ahead:

EC50 (Plasmodium falciparum [1]) [µM]	EC50 (Plasmodium falciparum [2]) [µM]	SMILES	EC50 (Plasmodium falciparum [3]) [µM]	EC50 (Plasmodium falciparum [4]) [µM]	EC50 (Plasmodium falciparum [5]) [µM]	EC50 (Toxoplasma gondii) [µM]	EC50 (Trypanosoma brucei) [µM]	EC50 (Leishmania major) [µM]	EC50 [6] [µM]	EC50 [7] [µM]	EC50 [8] [µM]	EC50 [9] [µM]	EC50 (Plasmodium falciparum [10]) [µM]	EC50 (Plasmodium falciparum [11]) [µM]	EC50 (Plasmodium falciparum [12]) [µM]	EC50 (Plasmodium falciparum [13]) [µM]
0.907	0.761	CCN(CC)CCn1c(=N)n(CC(O)c2ccc(Cl)c(Cl)c2)c2ccccc21 (centres undefined)	0.804	1.03	1.11	9.01	4.96	> 18.4	> 43.1	7.18	30.7	> 43.1	0.48	0.722	1.07	0.842
0.653	1.08	CCCO/C(O)=C1\C(C)=NC2=C(C(=O)CC(c3ccc(OC)cc3)C2)C1c1ccc([N+](=O)[O-])cc1 (centres undefined)	3	1.07	1.48	> 24.8	6.94	> 19.4	> 45.2	> 45.2	> 45.2	> 45.2	1.6	> 11.6	1.03	1.53
0.557	0.472	CCc1ccc(S(=O)(=O)NC2=C/C(=N\c3ccccc3)C(=O)c3ccccc32)cc1	0.284	0.276	0.404	> 16.9	1.46	> 13.2	5.65	4.29	5.21	2.66	0.575	0.484	0.34	0.373
0.0685	0.144	CC(=O)N(C1=C(N(C)C)C(=O)c2ccccc2C1=O)c1ccc(F)cc1	0.0121	0.0152	0.0119	0.63	0.571	> 13.7	3.83	0.713	7.54	0.284	0.0125	0.0773	0.0297	0.0176
